Test results: ChEMBL document CHEMBL4393654, “Discovery and Early Clinical Development of an Inhibitor of 5-Lipoxygenase Activating Protein (AZD5718) for Treatment of Coronary Artery Disease” (J Med Chem, 2019)
In brackets after ≈: the same amount, converted by molar mass. Activity calls are given as the source filed them. The calls are words filed in the database; no cut-off is given here.

Tests used:
[1] = biological target: T1, Arachidonate 5-lipoxygenase-activating protein (Homo sapiens) (UniProt P20292); experiment: Inhibition of FLAP in human whole blood assessed as reduction in calcium ionophore-stimulated LTB4 production preincubated for 4 hrs followed by calcium ionophore stimulation and measured after 20 mins by EIA; assay type: tissue-based
T1 sequence (whole entry): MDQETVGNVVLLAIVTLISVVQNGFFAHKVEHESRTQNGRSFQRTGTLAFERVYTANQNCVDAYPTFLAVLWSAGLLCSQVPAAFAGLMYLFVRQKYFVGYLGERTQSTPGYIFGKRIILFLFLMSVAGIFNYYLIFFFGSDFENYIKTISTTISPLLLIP
In short: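 Fresh human whole blood was incubated with compound for 4 h, then stimulated with calcium ionophore, and LTB4 production was measured as the 5-LO pathway read-out. IC50 was also converted to a free value: IC50 × (Fu/100), where Fu = 100 − human plasma protein binding (%).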

[2] = Octanol-phosphate buffer partition co-efficient, log D of the compound at pH 7.4 after 2 hrs by LC-MS/MS-based shake flask method; assay type: physicochemical
In short: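 Distribution between octanol and water at pH 7.4.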

[3] = biological target: T2, Arachidonate 5-lipoxygenase-activating protein (Homo sapiens, UniProt P20292); experiment: Inhibition of [3H]MK0591 binding to human FLAP expressed in […] cell membranes measured after 60 to 80 mins by microbeta scintillation counting method
T2 sequence (P20292 whole entry): T1 sequence (whole entry)

[4] = Aqueous solubility of the compound in pH 7.4 phosphate buffer measured after 24 hrs by LC-MS/MS-based shake flask method; assay type: physicochemical
[5] = Mutagenicity in Salmonella typhimurium TA100 in presence of rat S9 fraction by Ames test; assay type: toxicity, subcellular; settings: salmonella enterica subsp. enterica serovar typhimurium
In short: (§1)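 Ames bacterial mutagenicity test in S. typhimurium TA98 and TA100. Run with and without metabolic activation by rat S9 fraction.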

[6] = Mutagenicity in Salmonella typhimurium TA98 in absence of rat S9 fraction by Ames test; assay type: toxicity; settings: salmonella enterica subsp. enterica serovar typhimurium; in short: as §1
[7] = Mutagenicity in Salmonella typhimurium TA100 in absence of rat S9 fraction by Ames test; assay type: toxicity; settings: salmonella enterica subsp. enterica serovar typhimurium; in short: as §1
[8] = Intrinsic clearance in rat hepatocytes assessed per million cells at 1 uM measured after 2 to 60 mins by LC-MS/MS analysis; assay type: ADME, cell-based, Hepatocyte; settings: read-out: CLH
In short: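 Rat hepatocyte incubation of the compound; intrinsic clearance measured after incubation.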

[9] = Passive apparent permeability across apical to basolateral side in human Caco2 cells at pH 6.5; assay type: ADME, cell-based; settings: Caco-2, pH 6.5
In short: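 Passive permeability across Caco-2 monolayers, measured in the A to B direction at pH 6.5.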

[10] = Mutagenicity in Salmonella typhimurium TA98 in presence of rat S9 fraction by Ames test; assay type: toxicity, subcellular; settings: salmonella enterica subsp. enterica serovar typhimurium; in short: as §1
[11] = Intrinsic clearance in human hepatocytes assessed per million cells at 1 uM measured after 2 to 60 mins by LC-MS/MS analysis; assay type: ADME, cell-based, Hepatocyte; settings: read-out: CLH
[12] = biological target: T3, Prostaglandin G/H synthase 2 (Homo sapiens) (UniProt P35354); experiment: Activity at COX2 in human whole blood assessed as effect on LPS-induced PGE2 production preincubated for 15 mins followed by LPS-stimulation and measured after overnight incubation by EIA; assay type: tissue-based
T3 sequence (whole entry): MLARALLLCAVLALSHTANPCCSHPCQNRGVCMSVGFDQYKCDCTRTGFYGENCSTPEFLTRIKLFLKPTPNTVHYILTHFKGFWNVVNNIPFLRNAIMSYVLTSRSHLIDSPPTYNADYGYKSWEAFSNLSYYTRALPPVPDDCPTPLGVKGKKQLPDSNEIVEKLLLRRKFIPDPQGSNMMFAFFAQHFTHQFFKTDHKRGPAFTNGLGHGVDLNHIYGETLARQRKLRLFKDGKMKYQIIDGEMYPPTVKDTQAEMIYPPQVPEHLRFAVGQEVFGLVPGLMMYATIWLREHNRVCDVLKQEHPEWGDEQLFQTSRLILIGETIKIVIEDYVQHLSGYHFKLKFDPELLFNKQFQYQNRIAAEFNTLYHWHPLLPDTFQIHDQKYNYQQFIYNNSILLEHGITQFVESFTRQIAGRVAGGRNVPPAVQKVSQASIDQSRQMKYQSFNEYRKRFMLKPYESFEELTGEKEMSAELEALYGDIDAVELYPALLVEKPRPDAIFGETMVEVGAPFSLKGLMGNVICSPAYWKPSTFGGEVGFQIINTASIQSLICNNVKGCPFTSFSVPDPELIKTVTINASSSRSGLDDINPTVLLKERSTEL

THP-1 = experiment: Cytotoxicity against human THP1 cells assessed as reduction in cell viability measured after 48 hrs by resazurin assay; assay type: cell-based; settings: THP-1, 48 h
[13] = biological target: Prostaglandin G/H synthase 1 (Homo sapiens) (UniProt P23219); experiment: Activity at COX1 in human whole blood assessed as effect on […] production by EIA; assay type: tissue-based
Sequence of Prostaglandin G/H synthase 1 (Homo sapiens) (P23219 whole entry): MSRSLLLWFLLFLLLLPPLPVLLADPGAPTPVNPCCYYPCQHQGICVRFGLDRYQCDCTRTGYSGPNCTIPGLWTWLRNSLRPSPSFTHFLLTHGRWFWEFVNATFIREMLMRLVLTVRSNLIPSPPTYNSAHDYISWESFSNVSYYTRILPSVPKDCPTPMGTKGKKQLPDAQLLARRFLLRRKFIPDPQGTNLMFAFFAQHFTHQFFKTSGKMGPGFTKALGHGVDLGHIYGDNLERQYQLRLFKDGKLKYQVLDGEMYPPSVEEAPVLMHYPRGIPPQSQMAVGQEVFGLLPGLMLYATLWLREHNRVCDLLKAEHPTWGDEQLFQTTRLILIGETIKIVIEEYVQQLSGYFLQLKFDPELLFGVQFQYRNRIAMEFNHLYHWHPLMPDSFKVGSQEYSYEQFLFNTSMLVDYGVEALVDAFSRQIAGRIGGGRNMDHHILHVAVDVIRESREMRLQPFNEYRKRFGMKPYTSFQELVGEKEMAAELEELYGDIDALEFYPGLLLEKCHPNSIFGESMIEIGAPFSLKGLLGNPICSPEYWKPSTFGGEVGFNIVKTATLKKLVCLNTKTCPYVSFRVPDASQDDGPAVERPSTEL

HepG2 = experiment: Cytotoxicity against human HepG2 cells assessed as reduction in ATP depletion in presence of glucose/galactose; assay type: cell-based

SMILES | fIC50 [1] | logD at 2 h [2] | IC50 [3] | solubility thermodynamic at 24 h [4] | Activity [5] | Activity [6] | Activity [7] | hepatocyte CLint at 1 µM [8] | Papp A→B [9] | Activity [10] | hepatocyte CLint at 1 µM [11] | Activity [12] | IC50 (THP-1) | Activity [13] | IC50 (HepG2)
Cc1cc(-c2ccc(C(=O)[C@@H]3CCCC[C@H]3C(=O)Nc3c(C(N)=O)n[nH]c3C)cc2)n[nH]1 | 96 nM |  |  |  |  |  |  |  |  |  |  |  |  |  | 
Cc1cc(-c2ccc(C(=O)[C@@H]3CCCC[C@H]3C(=O)Nc3cnn(C)c3C(=O)NO)cc2)[nH]n1 |  | 2.1 | 47 nM | 224 µM (≈ 101 µg/mL) |  |  |  |  |  |  |  |  |  |  | 
Cc1cc(-c2ccc(C(=O)[C@@H]3CCCC[C@H]3C(=O)Nc3cnn(C)c3C(N)=O)cc2)[nH]n1 | 13 nM | 2.6 |  | 475 µM (≈ 206 µg/mL) | Toxic | Toxic | Toxic | 6.5 µL/min/1e6 cells | 2.6 ×10⁻⁶ cm/s | Toxic | 3 µL/min/1e6 cells |  |  |  | 
Cc1cc(-c2ccc(C(=O)[C@@H]3CCCC[C@H]3C(=O)Nc3cnn(C)c3S(N)(=O)=O)cc2)n[nH]1 | 6.5 nM |  |  |  |  |  |  |  |  |  |  | inactive | > 250000 nM | inactive | > 250000 nM
Cc1cc(-c2ccc(C(=O)[C@@H]3CCCC[C@H]3C(=O)Nc3cn(C)nc3C)cc2)n[nH]1 | 7.4 nM | 3.1 | 59 nM | 225 µM (≈ 91.2 µg/mL) | Non-Toxic | Non-Toxic | Non-Toxic | 12.8 µL/min/1e6 cells | 20.5 ×10⁻⁶ cm/s | Non-Toxic | 4 µL/min/1e6 cells |  |  |  | 
Cc1cc(-c2ccc(C(=O)[C@@H]3CCCC[C@H]3C(=O)Nc3cn(C)nc3C(N)=O)cc2)n[nH]1 |  |  |  | 60 µM (≈ 26.1 µg/mL) | Non-Toxic | Non-Toxic | Non-Toxic | 14 µL/min/1e6 cells |  | Non-Toxic | 12.4 µL/min/1e6 cells |  |  |  | 
Cc1cc(-c2ccc(C(=O)[C@@H]3CCCC[C@H]3C(=O)Nc3cn(C)nc3C(N)=O)cc2)[nH]n1 | 22 nM |  |  |  |  |  |  |  |  |  |  |  |  |  | 
